*1 amine or outer side, *2 acyl side, *3 side chain or, on linkers, in order; H or OH if unused. Where no end group is shown, it is not given here. [ ]: non-standard residue; d: D form. KCme2 = N-dimethylated aminoethylcysteine, CN(C)CCSC[C@H](N[*:1])C(=O)[*:2]; Me2 = dimethyl group on the Lys side-chain amine
Columns and labels:
[1] = biological target: T1, 53BP1 TTD (Homo sapiens, UniProt Q12888); assay: NMR titration; assay type: binding; details: 1H,15N HSQC, 298 K; for effect of glycine mutation on CSPs in 15N-labeled TTD: 0.1–0.2 mM TTD, glycine mutants of p53KC370me2 peptide
[2] = biological target: T1, 53BP1 TTD; assay: NMR solution structure of TTD-peptide complex; details: 298 K, 25 mM sodium phosphate pH 7.5
Outline: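 Complexes of the 53BP1 tandem Tudor domain with dimethylated p53 peptides (residues 363–377 or 376–387) recorded on a 700 MHz cryoprobe in 90% H2O/10% D2O or 100% D2O with 1.5 mM NaN3. Samples were 2 mM 13C/15N-TTD with 6 mM unlabeled peptide, or 2 mM labeled dimethyllysine-analog peptide with 5 mM TTD. Intermolecular NOEs came from filtered 13C-edited NOESY-HSQC.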

[3] = biological target: T1, 53BP1 TTD; details: monomeric TTD; ref Roy et al., 2010; cited from earlier work
[4] = biological target: CL-TTD (Homo sapiens, UniProt Q12888, C1525A/C1535A); assay: NMR titration; assay type: binding; details: 1H,15N HSQC, 298 K, 0.1–0.2 mM CL-TTD
[5] = system: GST-tagged 53BP1 TTD; assay: Peptide microarray; assay type: binding, human; details: normalized mean intensities of four arrays
[6] = biological target: T1, 53BP1 TTD; assay: Overall preference of 53BP1 TTD from peptide library, fluorescence and NMR; assay type: binding; details: overall conclusion from library, fluorescence and NMR results

T1 sequence (Q12888 1484-1603): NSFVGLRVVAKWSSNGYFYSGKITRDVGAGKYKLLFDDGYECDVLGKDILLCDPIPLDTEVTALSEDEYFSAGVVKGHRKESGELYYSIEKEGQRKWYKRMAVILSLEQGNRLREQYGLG
Sequence of CL-TTD (Q12888 1481-1603 C1525A/C1535A): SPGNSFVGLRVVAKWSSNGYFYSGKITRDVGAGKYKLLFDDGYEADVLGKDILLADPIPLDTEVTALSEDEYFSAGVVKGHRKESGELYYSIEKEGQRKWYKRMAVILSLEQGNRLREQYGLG

p53H365GKC370me2: p53KC370me2 peptide with H365 substituted with glycine (GHMRAGSSHL[KCme2]SKKGQST)
effect of glycine mutation on CSPs in 15N-labeled TTD [1]: Alterations in CSPs

p53H368GKC370me2: p53KC370me2 peptide with H368 substituted with glycine (GHMRAHSSGLCSKKGQST; not fully specified (residue 11))
effect of glycine mutation on CSPs in 15N-labeled TTD [1]: Alterations in CSPs

p53K370me2: p53K370me2 (residues 363–377) peptide, chemically synthesized (RAHSSHLK(Me2)SKKGQST)
site of dimethyllysine indicated by pattern of CSPs [1]: fully consistent with K370me2 occupying the aromatic cage
protein-peptide interface area in NMR ensemble [2]: 707 ± 43 Å^2
Kd [3]: 20 µM

p53K382me2: p53K382me2 (residues 376–387) peptide, chemically synthesized (STSRHKK(Me2)LMFKT)
chemical shift / resonance intensity changes in 15N-labelled CL-TTD [4]: substantial chemical shift changes
binding in peptide library screen [5]: recognized primarily
protein-peptide interface area in NMR ensemble [2]: 678 ± 60 Å^2
preference of 53BP1 TTD module [6]: strong preference
Kd [3]: 0.9 µM

p53KC370me2K372G: p53KC370me2 peptide with K372 substituted with glycine (GHMRAHSSHLCSGKGQST; not fully specified (residue 11))
effect of glycine mutation on CSPs in 15N-labeled TTD [1]: caused the same CSPs as the wild type p53KC382me2 peptide

p53KC370me2K373G: p53KC370me2 peptide with K373 substituted with glycine (GHMRAHSSHLCSKGGQST; not fully specified (residue 11))
effect of glycine mutation on CSPs in 15N-labeled TTD [1]: caused the same CSPs as the wild type p53KC382me2 peptide

p53L369GKC370me2: p53KC370me2 peptide with L369 substituted with glycine (GHMRAHSSHGCSKKGQST; not fully specified (residue 11))
effect of glycine mutation on CSPs in 15N-labeled TTD [1]: Alterations in CSPs
